Source: ChEMBL document CHEMBL5329176, “Design, synthesis, and biological evaluation of novel pyrimidin-2-amine derivatives as potent PLK4 inhibitors” (RSC Med Chem, 2023)
pIC50: −log10 of the molar value.

Assays:
[1] = molecular target: T1, Serine/threonine-protein kinase PLK4 (Homo sapiens, UniProt O00444); assay: Inhibition of human recombinant PLK4 incubated for 1 hrs by LanthaScreen Eu kinase FRET assay
T1 sequence (O00444 whole entry): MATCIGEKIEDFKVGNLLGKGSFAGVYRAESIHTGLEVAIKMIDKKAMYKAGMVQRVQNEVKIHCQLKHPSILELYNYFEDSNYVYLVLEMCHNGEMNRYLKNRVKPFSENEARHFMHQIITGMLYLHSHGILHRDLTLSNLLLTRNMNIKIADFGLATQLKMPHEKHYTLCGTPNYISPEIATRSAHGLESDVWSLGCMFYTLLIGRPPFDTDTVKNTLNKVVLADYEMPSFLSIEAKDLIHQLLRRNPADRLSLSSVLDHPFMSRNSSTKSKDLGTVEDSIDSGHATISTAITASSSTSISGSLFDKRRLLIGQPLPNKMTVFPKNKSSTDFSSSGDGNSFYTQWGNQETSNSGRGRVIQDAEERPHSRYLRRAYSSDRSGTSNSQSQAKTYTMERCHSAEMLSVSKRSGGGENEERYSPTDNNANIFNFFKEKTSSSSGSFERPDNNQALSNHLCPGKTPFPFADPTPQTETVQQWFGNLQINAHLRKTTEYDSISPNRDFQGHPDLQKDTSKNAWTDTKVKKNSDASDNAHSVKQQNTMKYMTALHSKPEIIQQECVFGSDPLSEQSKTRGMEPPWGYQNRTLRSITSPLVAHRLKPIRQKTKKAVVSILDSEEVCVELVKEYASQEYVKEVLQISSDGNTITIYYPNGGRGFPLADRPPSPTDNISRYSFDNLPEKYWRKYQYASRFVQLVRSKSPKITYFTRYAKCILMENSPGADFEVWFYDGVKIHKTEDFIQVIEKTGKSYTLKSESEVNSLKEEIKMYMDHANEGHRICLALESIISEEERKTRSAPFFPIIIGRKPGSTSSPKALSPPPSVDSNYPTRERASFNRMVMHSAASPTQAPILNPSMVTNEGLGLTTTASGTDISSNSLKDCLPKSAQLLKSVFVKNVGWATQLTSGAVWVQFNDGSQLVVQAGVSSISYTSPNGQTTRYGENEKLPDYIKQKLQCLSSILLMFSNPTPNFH

BT-474 = assay: Antiproliferative activity against human BT-474 cells assessed as cell growth inhibition incubated for 5 days by MTT assay; format: functional, cell-based; settings: BT-474, 120 h
MCF7 = assay: Antiproliferative activity against human MCF7 cells assessed as cell growth inhibition incubated for 5 days by MTT assay; format: functional, cell-based; settings: MCF7, 120 h
[2] = Metabolic stability in human liver microsomes assessed as half life in presence of NADPH as co-foctor incubated for 60 mins by LC-MS/MS analysis; format: ADME, Microsome
[3] = Metabolic stability in human liver microsomes assessed as parent compound remaining in absence of NADPH as co-foctor and measured after 60 mins by LC-MS/MS analysis; format: ADME, Microsome; settings: read-out: Stability
[4] = Metabolic stability in human liver microsomes assessed as parent compound remaining in presence of NADPH as co-foctor and measured after 60 mins by LC-MS/MS analysis; format: ADME, Microsome; settings: read-out: Stability
MDA-MB-231 = assay: Antiproliferative activity against human MDA-MB-231 cells assessed as cell growth inhibition incubated for 5 days by MTT assay; format: functional, cell-based; settings: MDA-MB-231, 120 h
[5] = Metabolic stability in human liver microsomes assessed as intrinsic clearance in presence of NADPH as co-foctor incubated for 60 mins by LC-MS/MS analysis; format: ADME, Microsome; settings: read-out: CLH
[6] = Metabolic stability in human plasma assessed as half life and measured upto 120 mins by LC-MS/MS analysis; format: ADME, cell-free
Procedure, shortened: (§1)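 Pooled frozen plasma was thawed at 37 °C and centrifuged to remove clots. Compound was spiked to a final 2 μM (duplicate) and incubated at 37 °C. At 0, 10, 30, 60 and 120 min, protein was precipitated with acetonitrile stop solution containing tolbutamide and labetalol internal standards. Samples were centrifuged at 4000 rpm and 4 °C, and the supernatant was analysed by LC–MS/MS.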

[7] = Metabolic stability in human plasma assessed as parent compound remaining and measured after 60 mins by LC-MS/MS analysis; format: ADME, cell-free; settings: read-out: Stability; procedure, shortened: as §1
[8] = Metabolic stability in human plasma assessed as parent compound remaining and measured after 0 mins by LC-MS/MS analysis; format: ADME, cell-free; settings: read-out: Stability; procedure, shortened: as §1
CYP2C19 = CYP2C19 (Homo sapiens, UniProt P33261); assay: Inhibition of CYP2C19 in human liver microsomes at 10 uM preincubated for 10 mins followed by NADPH cofactor addition and measured after 10 mins by LC-MS/MS analysis; format: ADME, Microsome; settings: time 20 min
Procedure, shortened: (§2)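 Human liver microsome (HLM) incubation with isoform-specific substrate solutions. Test compound was added from a 100× working solution. Mixture was pre-warmed about 10 min at 37 °C, then NADPH cofactor was added and incubated 10 min at 37 °C. The reaction was stopped with cold stop solution, centrifuged at 4000 rpm for 20 min, and the supernatant was diluted and analysed by LC–MS/MS.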

[9] = Metabolic stability in human plasma assessed as parent compound remaining and measured after 120 mins by LC-MS/MS analysis; format: ADME, cell-free; settings: read-out: Stability; procedure, shortened: as §1
CYP1A2 = molecular target: T2, CYP1A2 (Homo sapiens, UniProt P05177); assay: Inhibition of CYP1A2 in human liver microsomes at 10 uM preincubated for 10 mins followed by NADPH cofactor addition and measured after 10 mins by LC-MS/MS analysis; format: ADME, Microsome; settings: time 20 min; procedure, shortened: as §2
T2 sequence (P05177 whole entry): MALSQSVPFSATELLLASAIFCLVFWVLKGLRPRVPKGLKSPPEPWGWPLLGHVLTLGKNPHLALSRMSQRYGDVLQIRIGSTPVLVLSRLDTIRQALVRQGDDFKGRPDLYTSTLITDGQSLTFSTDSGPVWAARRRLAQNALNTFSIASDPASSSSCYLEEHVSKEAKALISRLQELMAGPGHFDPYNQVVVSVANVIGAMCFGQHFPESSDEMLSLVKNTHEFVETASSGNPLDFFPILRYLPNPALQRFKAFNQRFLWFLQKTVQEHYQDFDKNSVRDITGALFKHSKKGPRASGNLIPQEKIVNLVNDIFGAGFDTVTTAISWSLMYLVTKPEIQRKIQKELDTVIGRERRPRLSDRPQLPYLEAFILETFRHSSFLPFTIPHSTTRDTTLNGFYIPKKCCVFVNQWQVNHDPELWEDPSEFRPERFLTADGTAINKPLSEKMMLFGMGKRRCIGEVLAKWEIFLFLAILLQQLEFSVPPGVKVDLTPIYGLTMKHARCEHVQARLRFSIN

CYP2C9 = CYP2C9 (Homo sapiens, UniProt P11712); assay: Inhibition of CYP2C9 in human liver microsomes at 10 uM preincubated for 10 mins followed by NADPH cofactor addition and measured after 10 mins by LC-MS/MS analysis; format: ADME, Microsome; settings: time 20 min
CYP2D6 = CYP2D6 (Homo sapiens, UniProt P10635); assay: Inhibition of CYP2D6 in human liver microsomes at 10 uM preincubated for 10 mins followed by NADPH cofactor addition and measured after 10 mins by LC-MS/MS analysis; format: ADME, Microsome; settings: time 20 min; procedure, shortened: as §2
[10] = Metabolic stability in human plasma assessed as parent compound remaining and measured after 30 mins by LC-MS/MS analysis; format: ADME, cell-free; settings: read-out: Stability; procedure, shortened: as §1
CYP3A4 = CYP3A4 (Homo sapiens, UniProt P08684); assay: Inhibition of CYP3A4 in human liver microsomes at 10 uM preincubated for 10 mins followed by NADPH cofactor addition and measured after 10 mins by LC-MS/MS analysis; format: ADME, Microsome; settings: time 20 min; procedure, shortened: as §2
[11] = Metabolic stability in human plasma assessed as parent compound remaining and measured after 10 mins by LC-MS/MS analysis; format: ADME, cell-free; settings: read-out: Stability; procedure, shortened: as §1

CYP3A4, sequence (P08684 whole entry): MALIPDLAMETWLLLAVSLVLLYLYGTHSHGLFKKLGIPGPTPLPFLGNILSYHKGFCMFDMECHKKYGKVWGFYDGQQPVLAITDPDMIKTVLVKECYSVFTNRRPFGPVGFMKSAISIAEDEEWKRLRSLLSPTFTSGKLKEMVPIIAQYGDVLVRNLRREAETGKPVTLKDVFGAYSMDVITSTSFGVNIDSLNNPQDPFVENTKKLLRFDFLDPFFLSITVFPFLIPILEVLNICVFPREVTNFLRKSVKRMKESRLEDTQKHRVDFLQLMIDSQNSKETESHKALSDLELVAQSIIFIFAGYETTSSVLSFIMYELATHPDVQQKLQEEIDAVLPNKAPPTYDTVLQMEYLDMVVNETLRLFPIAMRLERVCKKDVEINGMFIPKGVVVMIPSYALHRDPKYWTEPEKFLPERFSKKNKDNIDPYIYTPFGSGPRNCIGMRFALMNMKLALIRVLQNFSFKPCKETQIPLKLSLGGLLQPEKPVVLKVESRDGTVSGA
CYP2C9, sequence (P11712 whole entry): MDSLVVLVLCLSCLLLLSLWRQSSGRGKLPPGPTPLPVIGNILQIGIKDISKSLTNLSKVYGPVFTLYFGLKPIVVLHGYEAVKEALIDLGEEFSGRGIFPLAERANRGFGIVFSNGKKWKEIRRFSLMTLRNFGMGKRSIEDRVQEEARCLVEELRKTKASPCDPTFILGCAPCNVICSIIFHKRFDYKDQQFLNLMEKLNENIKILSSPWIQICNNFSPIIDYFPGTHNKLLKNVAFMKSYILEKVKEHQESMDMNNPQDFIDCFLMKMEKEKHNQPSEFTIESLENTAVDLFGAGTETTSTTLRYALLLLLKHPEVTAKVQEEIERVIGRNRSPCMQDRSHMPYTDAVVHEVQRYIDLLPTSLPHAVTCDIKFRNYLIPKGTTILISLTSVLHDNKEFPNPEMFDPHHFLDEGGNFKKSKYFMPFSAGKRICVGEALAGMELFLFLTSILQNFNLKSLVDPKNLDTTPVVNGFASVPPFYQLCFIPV
CYP2D6, sequence (P10635 whole entry): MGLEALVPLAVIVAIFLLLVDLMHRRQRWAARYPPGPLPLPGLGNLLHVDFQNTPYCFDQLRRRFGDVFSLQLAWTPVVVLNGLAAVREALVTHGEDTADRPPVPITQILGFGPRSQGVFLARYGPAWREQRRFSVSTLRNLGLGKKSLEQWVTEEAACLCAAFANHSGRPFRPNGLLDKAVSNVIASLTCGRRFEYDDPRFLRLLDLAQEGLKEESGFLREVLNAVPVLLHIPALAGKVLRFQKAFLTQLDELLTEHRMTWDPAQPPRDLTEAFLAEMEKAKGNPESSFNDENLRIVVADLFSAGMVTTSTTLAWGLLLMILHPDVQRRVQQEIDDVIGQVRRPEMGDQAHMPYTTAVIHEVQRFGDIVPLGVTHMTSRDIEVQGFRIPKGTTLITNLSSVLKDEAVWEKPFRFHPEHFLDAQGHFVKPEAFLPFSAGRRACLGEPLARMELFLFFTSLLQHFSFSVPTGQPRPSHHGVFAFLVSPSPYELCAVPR
CYP2C19, sequence (P33261 whole entry, canonical isoform): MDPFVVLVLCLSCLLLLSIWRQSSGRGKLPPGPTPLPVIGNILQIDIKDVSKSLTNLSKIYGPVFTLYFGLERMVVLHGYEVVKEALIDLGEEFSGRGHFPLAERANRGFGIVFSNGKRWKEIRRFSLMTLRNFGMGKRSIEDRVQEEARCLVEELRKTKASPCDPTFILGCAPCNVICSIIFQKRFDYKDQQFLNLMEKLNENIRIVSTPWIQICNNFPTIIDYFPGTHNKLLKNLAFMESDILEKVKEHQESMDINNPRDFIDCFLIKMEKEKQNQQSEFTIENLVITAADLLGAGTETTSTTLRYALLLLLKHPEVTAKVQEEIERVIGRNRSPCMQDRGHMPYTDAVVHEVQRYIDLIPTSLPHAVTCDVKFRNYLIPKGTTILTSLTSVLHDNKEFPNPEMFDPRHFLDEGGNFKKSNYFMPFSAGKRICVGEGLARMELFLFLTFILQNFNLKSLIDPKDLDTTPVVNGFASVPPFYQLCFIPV

Nc1ccc(Sc2ccnc(Nc3ccc(N4CCOCC4)cc3)n2)cc1F
pIC50 [1]: 7.25

Fc1cccc(Sc2ccnc(Nc3ccc(N4CCOCC4)cc3)n2)c1
pIC50 [1]: 7.10

Nc1ccc(Sc2ccnc(Nc3ccc(N4CCOCC4)cc3)n2)cc1
pIC50 (BT-474): < 4.70 | pIC50 (MCF7): 5.06 | half-life [2]: 0.972 h | remaining at 1 h [3]: 94.4% | pIC50 [1]: 7.77 | remaining at 1 h [4]: 48.7% | pIC50 (MDA-MB-231): 5.29 | microsomal CLint [5]: 23.8 µL/min/mg

Nc1ccc(Sc2ccnc(Nc3ccc(N4CCOCC4)cc3)n2)c(F)c1
pIC50 (BT-474): 5.03 | pIC50 (MCF7): 5.46 | pIC50 [1]: 7.46 | pIC50 (MDA-MB-231): 5.09

CNc1ccc(Sc2ccnc(Nc3ccc(N4CCOCC4)cc3)n2)cc1
pIC50 [1]: 7.15

Nc1ccc(Sc2ccnc(Nc3ccc(C(=O)N4CCOCC4)cc3)n2)cc1
pIC50 (BT-474): 4.79 | pIC50 (MCF7): 5.41 | pIC50 [1]: 7.41 | pIC50 (MDA-MB-231): 5.35

Nc1ccc(Sc2ccnc(Nc3cccc(N4CCOCC4)c3)n2)cc1
pIC50 (BT-474): 4.89 | pIC50 (MCF7): < 4.70 | pIC50 [1]: 7.35 | pIC50 (MDA-MB-231): 5.29

Fc1ccc(Sc2ccnc(Nc3ccc(N4CCOCC4)cc3)n2)cc1
pIC50 [1]: 6.70

Nc1ccc(Sc2ccnc(Nc3ccc(N4CCSCC4)cc3)n2)cc1
pIC50 [1]: 5.96

Nc1cccc(Sc2ccnc(Nc3ccc(N4CCOCC4)cc3)n2)c1
pIC50 [1]: 6.82

Brc1cccc(Sc2ccnc(Nc3ccc(N4CCOCC4)cc3)n2)c1
pIC50 [1]: 5.62

Nc1ccc(Sc2ccnc(Nc3ccc(N4CCNCC4)cc3)n2)cc1
pIC50 [1]: 6.86

Brc1ccccc1Sc1ccnc(Nc2ccc(N3CCOCC3)cc2)n1
pIC50 [1]: 6.66

Clc1cccc(Sc2ccnc(Nc3ccc(N4CCOCC4)cc3)n2)c1
pIC50 [1]: 5.85

Nc1ccc(Sc2ccnc(Nc3cccc(CN4CCOCC4)c3)n2)cc1
pIC50 [1]: 6.86

c1cc(Sc2ccc3[nH]ncc3c2)nc(Nc2ccc(N3CCOCC3)cc2)n1
pIC50 [1]: 6.90

Clc1ccccc1Sc1ccnc(Nc2ccc(N3CCOCC3)cc2)n1
pIC50 [1]: 6.85

Nc1ccc(Sc2ccnc(Nc3ccccc3)n2)cc1
pIC50 [1]: 6.28

c1ccc(CNc2ccnc(Nc3ccc(N4CCOCC4)cc3)n2)cc1
pIC50 [1]: 6.75

Clc1ccc(Sc2ccnc(Nc3ccc(N4CCOCC4)cc3)n2)cc1
pIC50 [1]: 6.83

Brc1ccc(Sc2ccnc(Nc3ccc(N4CCOCC4)cc3)n2)cc1
pIC50 [1]: 6.72

c1ccc(Oc2ccnc(Nc3ccc(N4CCOCC4)cc3)n2)cc1
pIC50 [1]: 7.09

Fc1ccccc1Sc1ccnc(Nc2ccc(N3CCOCC3)cc2)n1
pIC50 [1]: 6.87

Nc1ccc(Sc2ccnc(Nc3ccc(NC4CCNCC4)cc3)n2)cc1
pIC50 [1]: 7.24

c1ccc(Sc2ccnc(Nc3ccc(N4CCOCC4)cc3)n2)cc1
pIC50 (BT-474): < 4.70 | pIC50 (MCF7): < 4.70 | pIC50 [1]: 7.51 | pIC50 (MDA-MB-231): 5.12

c1ccc2c(Sc3ccnc(Nc4ccc(N5CCOCC5)cc4)n3)cccc2c1
pIC50 [1]: 6.75

c1ccc(Nc2ccnc(Nc3ccc(N4CCOCC4)cc3)n2)cc1
pIC50 [1]: 7.19

Nc1ccc(Sc2ccnc(Nc3ccc(NC4CCNC4)cc3)n2)cc1 (stereo unspecified)
pIC50 [1]: 7.10

Nc1ccc(Sc2ccnc(Nc3ccc(NC4CCOCC4)cc3)n2)cc1
half-life [6]: > 4.82 h | remaining at 1 h [7]: 107% | remaining at 0 h [8]: 100% | inhibition at 10 min, 10 µM (CYP2C19): 48.7% | remaining at 2 h [9]: 104% | inhibition at 10 min, 10 µM (CYP1A2): 33.1% | pIC50 (BT-474): 5.11 | pIC50 (MCF7): 5.84 | half-life [2]: > 2.42 h | inhibition at 10 min, 10 µM (CYP2C9): 42.9% | remaining at 1 h [3]: 104% | inhibition at 10 min, 10 µM (CYP2D6): 8% | pIC50 [1]: 8.15 | remaining at 1 h [4]: 100% | remaining at 0.5 h [10]: 114% | inhibition at 10 min, 10 µM (CYP3A4): 14.4% | remaining at 10 min [11]: 105% | pIC50 (MDA-MB-231): 5.67 | microsomal CLint [5]: < 9.6 µL/min/mg

Nc1ccccc1Sc1ccnc(Nc2ccc(N3CCOCC3)cc2)n1
pIC50 [1]: 6.53

Nc1ccc(Sc2ccnc(Nc3ccc(CN4CCNCC4)cc3)n2)cc1
pIC50 [1]: 6.42

Nc1ccc(Sc2ccnc(Nc3ccc(CN4CCOCC4)cc3)n2)cc1
pIC50 [1]: 7.19

CN(C)c1ccc(Sc2ccnc(Nc3ccc(N4CCOCC4)cc3)n2)cc1
pIC50 [1]: 6.50

COC(=O)c1cc(Nc2nccc(Sc3ccc(N)cc3)n2)ccc1NC1CCOCC1
pIC50 [1]: 5.18

CNC(=O)c1ccccc1Sc1ccnc(Nc2ccc(N3CCOCC3)cc2)n1
pIC50 [1]: 6.99

c1cc(Sc2ccnc(Nc3ccc(N4CCOCC4)cc3)n2)c2cccnc2c1
pIC50 (BT-474): < 4.70 | pIC50 (MCF7): < 4.70 | pIC50 [1]: 7.34 | pIC50 (MDA-MB-231): 5.19
